These results are taken from PMC3966491 (Chemical biology & drug design, 2013).

The target in one data set is T1, IKBKB (IKK beta) (Homo sapiens, UniProt O14920).
T1 sequence (O14920 1-756): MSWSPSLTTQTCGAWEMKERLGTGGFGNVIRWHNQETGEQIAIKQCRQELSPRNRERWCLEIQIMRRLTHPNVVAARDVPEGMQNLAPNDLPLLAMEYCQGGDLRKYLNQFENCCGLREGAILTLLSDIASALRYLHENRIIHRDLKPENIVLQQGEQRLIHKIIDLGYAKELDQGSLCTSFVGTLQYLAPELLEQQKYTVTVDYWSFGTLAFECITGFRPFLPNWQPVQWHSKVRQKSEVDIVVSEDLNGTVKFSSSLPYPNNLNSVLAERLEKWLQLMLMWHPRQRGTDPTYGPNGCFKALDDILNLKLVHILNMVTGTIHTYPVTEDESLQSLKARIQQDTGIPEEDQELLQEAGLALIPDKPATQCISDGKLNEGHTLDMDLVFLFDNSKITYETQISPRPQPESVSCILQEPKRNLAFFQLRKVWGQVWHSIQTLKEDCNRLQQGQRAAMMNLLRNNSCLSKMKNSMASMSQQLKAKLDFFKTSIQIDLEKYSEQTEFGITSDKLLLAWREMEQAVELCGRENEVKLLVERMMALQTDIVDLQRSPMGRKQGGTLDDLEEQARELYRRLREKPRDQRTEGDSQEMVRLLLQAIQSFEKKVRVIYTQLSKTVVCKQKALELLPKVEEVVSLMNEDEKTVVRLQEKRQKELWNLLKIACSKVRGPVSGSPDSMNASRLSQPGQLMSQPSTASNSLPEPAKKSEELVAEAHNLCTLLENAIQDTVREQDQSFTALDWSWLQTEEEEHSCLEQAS
The data set can be described thus: IKKβ. The data set is classed as biochemical. To be noted: for IKKβ in vitro kinase inhibition (in words): stated for IKKs. In outline:
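Z′-LYTE format. Development used Reagent B (1:64) protease; read-out was the coumarin 445 nm/fluorescein 520 nm emission ratio. Where noted, IC50 was predicted from % inhibition at 10 μM test compound, mean of two experiments.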

Another data set has as its target AKT1 (PKB alpha) (Homo sapiens, UniProt P31749). The data set can be described thus: AKT1 in vitro kinase assay. The data set is classed as biochemical. Put shortly: (§1)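 Z′-LYTE assay. Enzyme per 10 μL reaction: AKT1 0.34–7.65 ng, AKT2 1–40 ng, or AKT3 0.56–8.3 ng. Reaction contained 2 μM Ser/Thr 06 peptide, ATP at Km, 50 mM HEPES pH 7.5, 0.01% BRIJ-35, 10 mM MgCl2 and 1 mM EGTA. After 1 h, Development Reagent A (1:2048) protease cleaved non-phosphorylated peptide. Read-out was the coumarin 445 nm/fluorescein 520 nm emission ratio; curves were fitted.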

Another data set has as its target AKT3 (PKB gamma) (Homo sapiens, UniProt Q9Y243). Briefly: AKT3 in vitro kinase assay. The data set is classed as biochemical. Put shortly: as §1
A further data set deals with T2, CHUK (IKK alpha) (Homo sapiens, UniProt O15111).
T2 sequence (O15111 1-745): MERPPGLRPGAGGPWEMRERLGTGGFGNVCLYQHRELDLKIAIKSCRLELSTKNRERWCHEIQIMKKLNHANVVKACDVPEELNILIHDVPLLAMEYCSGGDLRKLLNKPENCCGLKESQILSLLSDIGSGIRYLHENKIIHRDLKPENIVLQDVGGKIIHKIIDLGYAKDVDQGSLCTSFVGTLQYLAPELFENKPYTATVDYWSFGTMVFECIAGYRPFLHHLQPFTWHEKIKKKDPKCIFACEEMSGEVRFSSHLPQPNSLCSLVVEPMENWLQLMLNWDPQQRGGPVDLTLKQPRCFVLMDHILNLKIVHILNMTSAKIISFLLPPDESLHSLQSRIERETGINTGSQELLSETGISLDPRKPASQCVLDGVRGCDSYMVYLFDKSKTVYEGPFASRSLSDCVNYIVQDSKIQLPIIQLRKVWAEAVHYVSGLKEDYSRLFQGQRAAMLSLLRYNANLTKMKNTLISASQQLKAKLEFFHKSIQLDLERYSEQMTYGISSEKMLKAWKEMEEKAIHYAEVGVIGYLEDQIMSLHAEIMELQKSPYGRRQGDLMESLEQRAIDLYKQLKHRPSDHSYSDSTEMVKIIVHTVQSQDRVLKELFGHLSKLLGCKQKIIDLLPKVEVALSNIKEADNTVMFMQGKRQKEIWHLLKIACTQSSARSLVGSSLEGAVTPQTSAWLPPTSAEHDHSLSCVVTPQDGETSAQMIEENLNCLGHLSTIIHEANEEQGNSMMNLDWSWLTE
The data set can be described thus: IKKα. The data set is classed as biochemical. To be noted: for IKKα in vitro kinase inhibition (in words): stated for IKKs. In outline:
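ADAPTA ADP-detection format. Detection mix added EDTA (stop), europium-labelled anti-ADP antibody and Alexa Fluor 647 ADP tracer; ADP formation was taken from the emission ratio. Where noted, IC50 was predicted from % inhibition at 1 μM test compound, mean of two experiments.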

A further data set has as its target AKT2 (PKB beta) (Homo sapiens, UniProt P31751). The data set can be described thus: AKT2 in vitro kinase assay. The class given is biochemical. In outline: as §1
The nature of data set [1]: in vitro microsomal stability. The class given is in vitro ADME.
Data set [2] can be described thus: in vitro plasma stability. The class given is in vitro ADME.

The structures appear in SMILES notation.

The IC50 is the point on the concentration scale where inhibition reaches its midpoint. Lower therefore signals greater potency.

Chain of AKT3 (PKB gamma) (Q9Y243 whole entry): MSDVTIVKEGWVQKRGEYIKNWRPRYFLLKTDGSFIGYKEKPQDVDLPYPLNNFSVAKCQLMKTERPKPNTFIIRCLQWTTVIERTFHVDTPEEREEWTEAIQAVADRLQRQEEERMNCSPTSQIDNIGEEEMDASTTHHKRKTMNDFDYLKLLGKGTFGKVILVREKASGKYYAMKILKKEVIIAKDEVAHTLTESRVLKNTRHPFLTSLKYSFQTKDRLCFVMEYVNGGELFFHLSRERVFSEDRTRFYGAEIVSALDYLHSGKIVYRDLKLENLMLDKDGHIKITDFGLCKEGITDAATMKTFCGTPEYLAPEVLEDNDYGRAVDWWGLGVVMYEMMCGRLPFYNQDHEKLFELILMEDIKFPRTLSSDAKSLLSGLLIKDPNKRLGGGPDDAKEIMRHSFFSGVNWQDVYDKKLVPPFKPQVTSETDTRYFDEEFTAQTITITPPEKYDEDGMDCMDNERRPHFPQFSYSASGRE
Chain of AKT2 (PKB beta) (P31751 whole entry): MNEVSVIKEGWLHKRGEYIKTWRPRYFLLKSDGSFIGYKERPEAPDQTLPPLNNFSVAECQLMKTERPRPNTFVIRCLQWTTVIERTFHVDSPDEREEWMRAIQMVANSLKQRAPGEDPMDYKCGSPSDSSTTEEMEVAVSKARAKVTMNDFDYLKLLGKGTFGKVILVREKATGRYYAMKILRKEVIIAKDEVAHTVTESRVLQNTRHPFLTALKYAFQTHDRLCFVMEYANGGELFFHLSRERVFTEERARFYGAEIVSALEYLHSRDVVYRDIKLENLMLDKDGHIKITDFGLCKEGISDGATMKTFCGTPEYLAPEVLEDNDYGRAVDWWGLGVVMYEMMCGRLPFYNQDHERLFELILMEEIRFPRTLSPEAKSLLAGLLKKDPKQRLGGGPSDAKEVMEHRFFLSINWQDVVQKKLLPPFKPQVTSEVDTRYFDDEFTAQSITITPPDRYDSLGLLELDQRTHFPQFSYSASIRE
Chain of AKT1 (PKB alpha) (P31749 whole entry): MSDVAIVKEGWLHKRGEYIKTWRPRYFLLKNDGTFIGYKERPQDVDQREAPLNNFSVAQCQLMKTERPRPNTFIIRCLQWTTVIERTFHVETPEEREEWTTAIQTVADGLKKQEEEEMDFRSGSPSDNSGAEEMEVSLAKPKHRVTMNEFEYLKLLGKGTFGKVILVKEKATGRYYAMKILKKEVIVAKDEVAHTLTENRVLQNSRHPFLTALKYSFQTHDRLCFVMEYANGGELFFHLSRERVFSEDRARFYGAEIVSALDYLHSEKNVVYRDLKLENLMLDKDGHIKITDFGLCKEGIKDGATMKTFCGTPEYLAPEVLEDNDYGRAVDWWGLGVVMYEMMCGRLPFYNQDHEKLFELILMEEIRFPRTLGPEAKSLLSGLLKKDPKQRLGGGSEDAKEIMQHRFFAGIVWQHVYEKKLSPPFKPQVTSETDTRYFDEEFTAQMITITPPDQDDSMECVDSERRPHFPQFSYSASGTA

As to `Cc1ccc2[nH]c(=O)c(C(=O)/C=C/c3nc4ccccc4[nH]3)c(-c3ccccc3)c2c1` [compound 45, (E)-3-(3-(1H-benzo[d]imidazol-2-yl)acryloyl)-6-methyl-4-phenylquinolin-2(1H)-one], the IC50 on IKBKB (IKK beta) worked out at 7.9 µM; against AKT1 (PKB alpha), 6.26 µM; at AKT3 (PKB gamma), 5.53 µM; on CHUK (IKK alpha) it was 29.1 µM.

For `Cc1ccc(-c2c(C(=O)/C=C/c3nc4cc(F)c(F)cc4[nH]3)c(=O)[nH]c3ccc(Cl)cc23)cc1` [compound 50, (E)-6-chloro-3-(3-(5,6-difluoro-1H-benzo[d]imidazol-2-yl)acryloyl)-4-(p-tolyl)quinolin-2(1H)-one], at AKT1 (PKB alpha), the IC50 was more than 50 µM.

Consider `O=C(CCc1nc2ccccc2[nH]1)c1c(-c2ccccc2)c2cc(Cl)ccc2[nH]c1=O` [compound 59, 3-(3-(1H-benzo[d]imidazol-2-yl)propanoyl)-6-chloro-4-phenylquinolin-2(1H)-one], for which the “IKKβ in vitro kinase inhibition (in words)” value on IKBKB (IKK beta) is “completely inactive”. Moreover, the “AKT1 in vitro inhibition (in words)” value on AKT1 (PKB alpha) is “completely inactive”. Moreover, at CHUK (IKK alpha), the “IKKα in vitro kinase inhibition (in words)” value is “completely inactive”.

In the case of `O=C(/C=C/c1nc2cc(F)c(F)cc2[nH]1)c1c(-c2ccc(F)c(F)c2)c2cc(F)ccc2[nH]c1=O` [compound 54, (E)-3-(3-(5,6-difluoro-1H-benzo[d]imidazol-2-yl)acryloyl)-4-(3,4-difluorophenyl)-6-fluoroquinolin-2(1H)-one], the 50% inhibitory concentration (IC50) against IKBKB (IKK beta) is 16.4 µM; on AKT1 (PKB alpha), 44.5 µM; on CHUK (IKK alpha), 7.2 µM.

Consider `O=C(/C=C/c1nc2cc(F)c(F)cc2[nH]1)c1c(-c2ccc(F)c(F)c2)c2cc(Cl)ccc2[nH]c1=O` [compound 55, (E)-6-chloro-3-(3-(5,6-difluoro-1H-benzo[d]imidazol-2-yl)acryloyl)-4-(3,4-difluorophenyl)quinolin-2(1H)-one], for which the concentration for half-maximal inhibition (IC50) is 17.8 µM against IKBKB (IKK beta), more than 50 µM on AKT1 (PKB alpha) and 12.1 µM on CHUK (IKK alpha).

The compound `CCOc1ccc(-c2c(C(=O)/C=C/c3nc4cc(F)c(F)cc4[nH]3)c(=O)[nH]c3ccc(Cl)cc23)cc1` [compound 53, (E)-6-chloro-3-(3-(5,6-difluoro-1H-benzo[d]imidazol-2-yl)acryloyl)-4-(4-ethoxyphenyl)quinolin-2(1H)-one] gave an IC50 at AKT1 (PKB alpha) of more than 50 µM.

With `O=C(/C=C/c1nc2ccccc2[nH]1)c1c(-c2ccccc2)c2cc(Br)ccc2[nH]c1=O` [compound 44, (E)-3-(3-(1H-benzo[d]imidazol-2-yl)acryloyl)-6-bromo-4-phenylquinolin-2(1H)-one], the 50% inhibitory concentration (IC50) worked out at 5.6 µM against IKBKB (IKK beta); 4.48 µM on AKT1 (PKB alpha); 1.72 µM against AKT2 (PKB beta); 8.85 µM at AKT3 (PKB gamma); 6.02 µM against CHUK (IKK alpha).

Take `O=C(/C=C/c1nc2cc(F)c(F)cc2[nH]1)c1c(-c2ccc(F)cc2)c2cc(Cl)ccc2[nH]c1=O` [compound 49, (E)-6-chloro-3-(3-(5,6-difluoro-1H-benzo[d]imidazol-2-yl)acryloyl)-4-(4-fluorophenyl)quinolin-2(1H)-one]: the IC50 against IKBKB (IKK beta) amounted to 15.4 µM; against AKT1 (PKB alpha), 30.4 µM; against CHUK (IKK alpha), 7.12 µM.

With `O=C(/C=C/c1nc2ccccc2[nH]1)c1c(-c2ccccc2)c2ccccc2[nH]c1=O` [compound 43, (E)-3-(3-(1H-benzo[d]imidazol-2-yl)acryloyl)-4-phenylquinolin-2(1H)-one], half-maximal inhibition against AKT1 (PKB alpha) (IC50) was put at 5.2 µM.

Regarding `COc1ccc(-c2c(C(=O)/C=C/c3nc4cc(F)c(F)cc4[nH]3)c(=O)[nH]c3ccc(Cl)cc23)cc1` [compound 52, (E)-6-chloro-3-(3-(5,6-difluoro-1H-benzo[d]imidazol-2-yl)acryloyl)-4-(4-methoxyphenyl)quinolin-2(1H)-one], at AKT1 (PKB alpha), the half-inhibitory concentration (IC50) was more than 50 µM.

`O=C(/C=C/c1nc2cc(Br)ccc2[nH]1)c1c(-c2ccccc2)c2cc(Cl)ccc2[nH]c1=O` [compound 41, (E)-3-(3-(5-bromo-1H-benzo[d]imidazol-2-yl)acryloyl)-6-chloro-4-phenylquinolin-2(1H)-one] came in with an IC50 against AKT1 (PKB alpha) of 14 µM.

Turning to `O=C(/C=C/c1nc2ccccc2[nH]1)c1c(O)nc2ccc(Cl)cc2c1-c1ccccc1` [compound 1, (E)-3-(3-(1H-benzo[d]imidazol-2-yl)acryloyl)-6-chloro-4-phenylquinolin-2(1H)-one], the 50% inhibitory concentration (IC50) against IKBKB (IKK beta) turned out to be 2.3 µM; against AKT1 (PKB alpha), 6.22 µM; against AKT2 (PKB beta), 4.24 µM; on AKT3 (PKB gamma), 10.9 µM; at CHUK (IKK alpha) it was 3.85 µM. The microsomal stability entry in data set [1] was “favorable”. In addition, the plasma stability entry in data set [2] is reported as “favorable”.

`Cc1ccc2[nH]c(/C=C/C(=O)c3c(-c4ccccc4)c4cc(Cl)ccc4[nH]c3=O)nc2c1` [compound 40, (E)-6-chloro-3-(3-(5-methyl-1H-benzo[d]imidazol-2-yl)acryloyl)-4-phenylquinolin-2(1H)-one]: the IC50 at IKBKB (IKK beta) was determined as 9.6 µM; against AKT1 (PKB alpha) it was 43.3 µM; at AKT2 (PKB beta), 5 µM; against AKT3 (PKB gamma), 8.4 µM; against CHUK (IKK alpha), 8.03 µM.

For `O=C(NCc1nc2ccccc2[nH]1)c1c(-c2ccccc2)c2cc(Cl)ccc2[nH]c1=O` [compound 58, N-((1H-benzo[d]imidazol-2-yl)methyl)-6-chloro-2-oxo-4-phenyl-1,2-dihydroquinoline-3-carboxamide], the “IKKβ in vitro kinase inhibition (in words)” value on IKBKB (IKK beta) is “completely inactive”. Moreover, at AKT1 (PKB alpha), the “AKT1 in vitro inhibition (in words)” value was “completely inactive”. In addition, the “IKKα in vitro kinase inhibition (in words)” value at CHUK (IKK alpha) is “completely inactive”.

In turn, `O=C(/C=C/c1nc2cc(F)c(F)cc2[nH]1)c1c(-c2ccc(Cl)cc2)c2cc(Cl)ccc2[nH]c1=O` [compound 51, (E)-6-chloro-4-(4-chlorophenyl)-3-(3-(5,6-difluoro-1H-benzo[d]imidazol-2-yl)acryloyl)quinolin-2(1H)-one] came in with an IC50 against AKT1 (PKB alpha) of more than 50 µM.

The compound `Cn1c(=O)c(C(=O)/C=C/c2nc3cc(F)ccc3[nH]2)c(-c2ccccc2)c2cc(Cl)ccc21` [compound 46, (E)-6-chloro-3-(3-(5-fluoro-1H-benzo[d]imidazol-2-yl)acryloyl)-1-methyl-4-phenylquinolin-2(1H)-one] registered a 50% inhibitory concentration (IC50) at AKT1 (PKB alpha) of 17.2 µM.

Regarding `Cn1c(/C=C/C(=O)c2c(-c3ccccc3)c3cc(Cl)ccc3[nH]c2=O)nc2ccccc21` [compound 39, (E)-6-chloro-3-(3-(1-methyl-1H-benzo[d]imidazol-2-yl)acryloyl)-4-phenylquinolin-2(1H)-one], at AKT1 (PKB alpha), the “AKT1 in vitro inhibition (in words)” value is “inactive” and the IC50 was more than 100 µM.

Consider `O=C(/C=C/c1nc2cc(F)c(F)cc2[nH]1)c1c(-c2ccc(F)cc2)c2cc(F)ccc2[nH]c1=O` [compound 48, (E)-3-(3-(5,6-difluoro-1H-benzo[d]imidazol-2-yl)acryloyl)-6-fluoro-4-(4-fluorophenyl)quinolin-2(1H)-one], for which the half-inhibitory concentration (IC50) against IKBKB (IKK beta) turned out to be 16 µM; on AKT1 (PKB alpha), 15.9 µM; against CHUK (IKK alpha), 13.1 µM.
